Results from different studies.
Each line is one published result; the experiments were not run side by side.
Target: Calcium/calmodulin-dependent protein kinase type IV (CAMK4, Homo sapiens, UniProt Q16566)
Sequence (Q16566 1-473, as in one of the studies): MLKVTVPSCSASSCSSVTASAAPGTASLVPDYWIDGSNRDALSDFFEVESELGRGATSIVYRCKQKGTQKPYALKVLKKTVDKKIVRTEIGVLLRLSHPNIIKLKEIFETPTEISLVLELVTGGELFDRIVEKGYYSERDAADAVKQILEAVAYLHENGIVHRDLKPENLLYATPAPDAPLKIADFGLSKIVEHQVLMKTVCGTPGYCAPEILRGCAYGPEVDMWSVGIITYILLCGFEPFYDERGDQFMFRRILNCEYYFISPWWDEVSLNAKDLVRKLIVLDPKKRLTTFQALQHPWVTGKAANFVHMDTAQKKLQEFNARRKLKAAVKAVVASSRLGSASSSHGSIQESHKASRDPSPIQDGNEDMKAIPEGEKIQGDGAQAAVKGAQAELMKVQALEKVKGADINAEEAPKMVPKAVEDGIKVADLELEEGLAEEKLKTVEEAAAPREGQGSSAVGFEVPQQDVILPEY

| Structure (SMILES) | read-out | action | technique | concentration | measurement | value |
| --- | --- | --- | --- | --- | --- | --- |
| CCC1(CC)NC(=O)c2c(c3ccc(Cl)c(Cl)c3n2C)C1C#N (centres unmarked) | thermal stability | – | DSF | 10 µM | ΔTm | -0.2 °C |
| O=C(NCCCC1CCCCC1)c1ccc(CNC(=O)c2cnn(-c3ccccc3)c2C(F)(F)F)cc1 | cell-free assay | – | competition with immobilised ligand | 0.1 µM | remaining binding | 100% |
| Cc1cnc(NC2CCOCC2)nc1-n1cnc(C(=O)NC(CN)c2cc(F)cc(Cl)c2)c1 (centres unmarked) | enzyme activity | inhibitor | radiometric | 1 µM | remaining activity | 49% |
| COc1ccc2c(c1)O[C@@H](c1ccc(OC)c(OC)c1)C[C@H]2NC(=O)C1(c2ccc3c(c2)OC(F)(F)O3)CC1 | cell-free assay | – | competition with immobilised ligand | 1 µM | remaining binding | 89% |
| O=C1Nc2ccc(Cl)cc2C1=Cc1cc(Cl)c(O)c(Cl)c1 | cell-free assay | – | – | 0.5 µM | remaining signal | 96.8% |
| O=C(Nc1cnn(-c2csc(C(=O)NC3COC3)c2)c1)Nc1c(F)cccc1Cl | enzyme activity | inhibitor | – | 5 µM | remaining activity | 98.7% |
| CS(=O)(=O)CCNCc1ccc(-c2ccc3ncnc(Nc4ccc(OCc5cccc(F)c5)c(Cl)c4)c3c2)o1 | cell-free assay | – | – | 0.5 µM | remaining signal | 107% |
| CC(C)(C)c1nc2c(s1)c1nc(N)ncc1c1ccc(NS(=O)(=O)c3c(F)cccc3F)c(F)c12 | enzyme activity | inhibitor | radiometric | 1 µM | remaining activity | 94% |
| Cn1c2c(c3ccc(Cl)c(Cl)c31)C(C#N)C1(CCOCC1)NC2=O (centres unmarked) | thermal stability | – | DSF | 10 µM | ΔTm | 0 °C |
| Cc1ccc(C(=O)Nc2ccc(CN3CCN(C)CC3)c(C(F)(F)F)c2)cc1C#Cc1cnc2cccnn12 | enzyme activity | inhibitor | – | 23.5 nM | remaining activity | 100% |
| O=C1NC(=O)c2cc(Nc3ccc(F)cc3)c(Nc3ccc(F)cc3)cc21 | cell-free assay | – | – | 0.5 µM | remaining signal | 98.7% |
| CN(C)C1CCN(CC#Cc2nn(C3CCCC3)c3nc(NCc4ccccc4)ncc23)C1 (centres unmarked) | enzyme activity | inhibitor | FRET | 1 µM | inhibition | 7% |
| CNC(=O)c1cc(Oc2ccc(NC(=O)Nc3ccc(Cl)c(C(F)(F)F)c3)cc2)ccn1 | enzyme activity | inhibitor | – | 0.3 µM | inhibition | -4% |
| CCN1CCC2(CC1)NC(=O)c1c(c3ccc(Cl)c(Cl)c3n1C)C2C#N (racemic) | thermal stability | – | DSF | 10 µM | ΔTm | 0.1 °C |
| CCC(=O)N[C@@H]1CC[C@H](C(=O)N(C)c2ccc(-c3nc4ccccc4o3)cc2)C1 | cell-free assay | – | competition with immobilised ligand | 1 µM | remaining binding | 100% |
| Cc1cc(NC(=O)c2cccc3cc(-c4cccc5[nH]nc(N)c45)ccc23)ccc1F | enzyme activity | inhibitor | – | 0.1 µM | activity vs control | 104% |

| Structure (SMILES) | read-out | action | technique | concentration | measurement | value |
| --- | --- | --- | --- | --- | --- | --- |
| Cn1c2c(Cl)c(Cl)ccc2c2cn[nH]c(=O)c21 | thermal stability | – | DSF | 10 µM | ΔTm | 0.1 °C |
| Oc1cccc(-c2nc(N3CCOCC3)c3oc4ncccc4c3n2)c1 | cell-free assay | – | – | 0.5 µM | remaining signal | 103% |
| O=S(=O)(NC1CCC(c2cc(F)ccc2F)(S(=O)(=O)c2ccc(Cl)cc2)CC1)C(F)(F)F (centres unmarked) | cell-free assay | – | competition with immobilised ligand | 1 µM | remaining binding | 100% |
| CCN(CC)c1ccc(C2=NNC(=O)CC2C)cc1[N+](=O)[O-] (centres unmarked) | enzyme activity | inhibitor | – | 10 µM | remaining activity | 102% |
| Cc1ccc(NC(=O)c2ccc(CN3CCN(C)CC3)cc2)cc1Nc1nc(-c2cccnc2)cs1 | cell-free assay | – | – | 0.5 µM | remaining signal | 98.6% |
| CN([C@@H]1CCc2c(CC(=O)O)c3ccccc3n2C1)S(=O)(=O)c1ccc(F)cc1 | cell-free assay | – | competition with immobilised ligand | 1 µM | remaining binding | 85% |
| COc1cc(Cl)c(C(=O)N[C@@H](CN[C@H]2CC[C@@H](N)CC2)Cc2ccc(C#N)cc2)cc1-c1ccc(CN[C@H](C)c2ccc(C)cc2)o1 | enzyme activity | inhibitor | – | 1 µM | remaining activity | 92% |
| CCN(CC)CCNC(=O)c1c(C)[nH]c(/C=C2\C(=O)Nc3ccc(F)cc32)c1C | enzyme activity | inhibitor | – | 0.3 µM | inhibition | 22% |
| CC(C)(O)[C@H]1CC[C@H](Nc2ccc3ncc(-c4cccc(C(F)(F)F)c4)n3n2)CC1 | enzyme activity | inhibitor | – | 1 µM | remaining activity | 107% |
| Cn1c2c(c3ccc(Cl)c(Cl)c31)C(C#N)C1(CCCCC1)NC2=O (racemic) | thermal stability | – | DSF | 10 µM | ΔTm | 0.7 °C |
| Cn1nc(C(=O)NCc2ccc(C(=O)O)cc2)cc1-c1ccc2[nH]ccc2c1 | cell-free assay | – | competition with immobilised ligand | 0.1 µM | remaining binding | 92% |
| O=C(O)c1ccc2c3c1cccc3c(=O)n1c3ccccc3nc21 | cell-free assay | – | – | 0.5 µM | remaining signal | 101% |
| O=C(O)c1cc(-c2ccc(C3CCNCC3)cc2)c2ccc(-c3ccc(C(F)(F)F)cc3)cc2c1 | cell-free assay | – | competition with immobilised ligand | 1 µM | remaining binding | 100% |
| COc1cc2ncnc(Nc3ccc(Oc4ccccc4)cc3C)c2cc1OC | enzyme activity | inhibitor | – | 1 µM | inhibition | -20% |
| Cn1c2c(c3ccccc31)C(C#N)C(C)(C)NC2=O (centres unmarked) | thermal stability | – | DSF | 10 µM | ΔTm | 0 °C |
| Cc1nccc(COC(=O)N2C[C@@H]3[C@@H](CNC(=O)c4ccc5[nH]nnc5c4)[C@@H]3C2)n1 | cell-free assay | – | competition with immobilised ligand | 1 µM | remaining binding | 95% |
